In PubChem BioAssay AID493176 (Broad Institute, 2011):
Records with an inconclusive call do not appear. The source made the active and inactive calls.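 The calls were made as follows: active = every replicate test active, with falling luminescence and half-maximal potency within ten times the top tested dose; inconclusive = tests disagree, or partial flat loss or unreliable fit; inactive = all tests inactive, flat or rising signal or weak potency.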

tested on: HMLE_shECad viability, CellTiter-Glo luminescence, 72 h; test: killing of breast cancer stem-like cells, dose response, cell-based, HMLE_shECad, CellTiter-Glo luminescence, dry powder, set 3 (AID 493176); settings: not given
Procedure, shortened: (§1)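 Material: E-cadherin-knockdown HMLE cells (HMLE_shECad), CSC-like; Amount: 2000 cells per well; Buffer or medium: CSC medium without serum; Compound: pin-transferred compounds; Incubation: ≥4 h settling, then ~70-74 h compound treatment at 37 °C; Signal: CellTiter-Glo luminescence, reagent diluted 1:3 in PBS; Measure: viability from luminescence.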

SMILES	AC50
O=C(COc1ccc(Cl)cc1Cl)N/N=C/c1ccc[nH]1	5.91 µM
Cc1ccc2nc(NC(=O)c3cccc(-c4cc5ccccc5oc4=O)c3)sc2c1	5.37 µM
CN(c1ccccc1)S(=O)(=O)c1ccc(-c2ccccc2)cc1	12.7 µM
C/C(=N\NC(=O)c1cc(-c2cccc([N+](=O)[O-])c2)n[nH]1)c1ccccc1O	8.72 µM
Cc1cc(C)nc(NC(=O)/C=C/c2cccs2)c1	5.95 µM
CC(C)CC(=O)NC(NC(=S)Nc1sc2c(c1C#N)CCCC2)C(Cl)(Cl)Cl (stereo unspecified)	0.619 µM
CCN1C(=O)/C(=C\N2CCN(c3cccc(Cl)c3)CC2)SC1=S	4.92 µM
CC(C)c1ccc(/C=C/C(=O)NC2=NCCS2)cc1	7.96 µM
Cc1csc(NC(=O)c2ccc(COc3ccccc3)o2)n1	12.3 µM
Nc1cc(Cl)ccc1Oc1ccc2ccccc2c1	10.5 µM
CC(=O)c1cccc(NS(=O)(=O)c2cc(-c3cnc(C4CC4)o3)ccc2C)c1	1.02 µM
Cc1onc(-c2ccccc2)c1C(=O)Nc1sc2c(c1C#N)CCC(C)C2 (stereo unspecified)	7.81 µM
CCCCCCc1cc2cc(S(=O)(=O)c3ccc(Cl)cc3)c(=O)oc2cc1O	2.2 µM
O=C(Nc1ccccc1N1CCCC1)c1cccc(-c2cc3ccccc3oc2=O)c1	10 µM
CC(C)(C)c1ccc2c(c1)OC(C(=O)NN=Cc1ccc[nH]1)CO2 (mixture of isomers)	2.21 µM

tested on: not listed separately; test: as above; settings: HMLE_shECad viability, CellTiter-Glo luminescence, 72 h; at 19.5 µM (top of the series)
Procedure, shortened: as §1

SMILES	activity change, negative = inhibition
O=C(c1ccccc1)c1coc2ccc(O)c(Br)c12	1.46% (inactive)
